According to ChEMBL document CHEMBL1800047, “Design and synthesis of cyclic sulfonamides and sulfamates as new calcium sensing receptor agonists” (Bioorg Med Chem Lett, 2010):
Positions count from the first letter of the chain named.

Assays:
Format in all cases: functional, cell-based
[1] = biological target: T1, Extracellular calcium-sensing receptor (Rattus norvegicus) (UniProt P48442); experiment: Agonist activity at rat CaSR expressed in CHO cells assessed as increase of calcium-induced inositol phosphate accumulation at 10 uM after 24 hrs by HTRF assay relative to calcium
T1 sequence (whole entry): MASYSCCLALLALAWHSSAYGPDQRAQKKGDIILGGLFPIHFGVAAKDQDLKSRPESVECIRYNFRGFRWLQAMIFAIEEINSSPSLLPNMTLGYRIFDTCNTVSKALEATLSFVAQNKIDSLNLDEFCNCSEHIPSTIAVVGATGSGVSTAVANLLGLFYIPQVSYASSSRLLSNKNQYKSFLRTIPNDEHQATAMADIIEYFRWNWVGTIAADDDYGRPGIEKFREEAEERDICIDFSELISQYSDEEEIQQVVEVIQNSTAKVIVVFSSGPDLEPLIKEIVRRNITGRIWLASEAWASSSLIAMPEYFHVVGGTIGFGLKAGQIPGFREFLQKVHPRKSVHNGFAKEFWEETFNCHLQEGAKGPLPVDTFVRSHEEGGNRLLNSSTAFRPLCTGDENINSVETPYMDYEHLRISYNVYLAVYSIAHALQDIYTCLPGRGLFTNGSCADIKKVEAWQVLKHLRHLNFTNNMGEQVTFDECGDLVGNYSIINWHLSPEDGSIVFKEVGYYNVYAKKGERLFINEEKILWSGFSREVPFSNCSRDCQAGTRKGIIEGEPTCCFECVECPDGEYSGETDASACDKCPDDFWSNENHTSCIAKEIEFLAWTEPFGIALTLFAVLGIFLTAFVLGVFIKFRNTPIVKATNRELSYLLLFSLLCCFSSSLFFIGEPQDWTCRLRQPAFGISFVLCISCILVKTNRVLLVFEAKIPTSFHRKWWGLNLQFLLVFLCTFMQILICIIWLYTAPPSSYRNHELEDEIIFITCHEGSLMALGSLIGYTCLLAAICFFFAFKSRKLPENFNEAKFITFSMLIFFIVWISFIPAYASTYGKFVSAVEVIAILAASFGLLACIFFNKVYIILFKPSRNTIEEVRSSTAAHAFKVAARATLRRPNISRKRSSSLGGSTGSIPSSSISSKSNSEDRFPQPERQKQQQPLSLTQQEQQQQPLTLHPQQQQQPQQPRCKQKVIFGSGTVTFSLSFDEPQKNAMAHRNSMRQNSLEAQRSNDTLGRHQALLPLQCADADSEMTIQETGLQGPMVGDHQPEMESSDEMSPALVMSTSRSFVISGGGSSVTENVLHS
Summary of the method: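 CHO cells stably expressing rat brain CaSR are grown in Ham's F-12 (0.3 mM Ca²⁺, 0.6 mM Mg²⁺) and seeded at 4 × 10⁴ cells/well. IP-One HTRF runs 24 h later: 10 min preincubation at 37 °C, then 10 µM compound (from 10 mM DMSO stock) with 3 mM Ca²⁺, 30 min at 37 °C. Values are % of 10 mM Ca²⁺ stimulation, mean with S.E.M.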

[2] = system: T2, Extracellular calcium-sensing receptor (Homo sapiens), P41180 [E837A]; experiment: Agonist activity at human CaSR E837A mutant expressed in HEK293 cells assessed as increase of calcium-induced inositol phosphate accumulation at 10 uM after 48 hrs by HTRF assay relative to calcium
T2 sequence (whole entry): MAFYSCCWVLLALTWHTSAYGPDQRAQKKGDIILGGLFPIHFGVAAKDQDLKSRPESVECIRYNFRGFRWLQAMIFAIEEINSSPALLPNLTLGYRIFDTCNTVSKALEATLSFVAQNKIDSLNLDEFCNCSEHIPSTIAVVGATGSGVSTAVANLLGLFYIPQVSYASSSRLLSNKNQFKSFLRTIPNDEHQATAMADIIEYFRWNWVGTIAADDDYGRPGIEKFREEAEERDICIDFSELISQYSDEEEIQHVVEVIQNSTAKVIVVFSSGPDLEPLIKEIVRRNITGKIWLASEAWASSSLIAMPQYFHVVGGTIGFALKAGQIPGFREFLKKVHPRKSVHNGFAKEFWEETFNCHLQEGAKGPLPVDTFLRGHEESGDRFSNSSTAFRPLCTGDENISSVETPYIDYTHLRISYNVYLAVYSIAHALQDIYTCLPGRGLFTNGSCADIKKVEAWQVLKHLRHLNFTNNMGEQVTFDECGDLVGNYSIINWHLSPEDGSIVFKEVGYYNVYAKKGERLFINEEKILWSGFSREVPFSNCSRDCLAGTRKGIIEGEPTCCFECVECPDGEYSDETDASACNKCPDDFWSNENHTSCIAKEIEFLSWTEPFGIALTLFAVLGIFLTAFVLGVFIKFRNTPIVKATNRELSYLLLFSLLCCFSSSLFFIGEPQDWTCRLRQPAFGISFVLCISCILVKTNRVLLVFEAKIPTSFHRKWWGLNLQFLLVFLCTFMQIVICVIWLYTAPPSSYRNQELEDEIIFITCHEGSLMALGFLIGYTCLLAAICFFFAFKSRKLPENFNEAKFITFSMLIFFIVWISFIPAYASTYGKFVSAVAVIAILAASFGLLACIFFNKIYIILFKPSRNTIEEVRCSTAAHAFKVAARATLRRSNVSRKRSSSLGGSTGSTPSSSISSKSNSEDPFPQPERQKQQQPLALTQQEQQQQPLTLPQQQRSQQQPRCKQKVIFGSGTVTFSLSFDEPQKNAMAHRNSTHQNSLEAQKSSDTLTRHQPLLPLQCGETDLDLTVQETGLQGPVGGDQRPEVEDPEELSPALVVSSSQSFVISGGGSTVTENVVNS
Summary of the method: (§1)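 Wild-type or E837A mutant hCaSR (pcDNA3) transiently transfected into HEK293 cells (10⁷ cells, electroporation). Cells are plated on poly-D-lysine and assayed 48 h later. The assay uses a 10 min preincubation at 37 °C, then compound plus 3 mM Ca²⁺ for 30 min at 37 °C. IP-One HTRF read-out is 620/665 nm after 337 nm excitation. Values are % of 10 mM Ca²⁺ response, mean with S.E.M.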

[3] = biological target: T3, Extracellular calcium-sensing receptor (Homo sapiens) (UniProt P41180); experiment: Agonist activity at human CaSR expressed in HEK293 cells assessed as increase of calcium-induced inositol phosphate accumulation at 10 uM after 48 hrs by HTRF assay relative to calcium; summary of the method: as §1
T3 sequence (whole entry): T2 sequence (whole entry) with A837E, Q1011E

SMILES | Activity [1] | Activity [2] | Activity [3]
C[C@@H](NC[C@@H]1NS(=O)(=O)c2ccccc2-c2ccccc21)c1cccc2ccccc12 | 19% | – | –
C[C@@H](NC[C@H]1NS(=O)(=O)c2ccccc2-c2ccccc21)c1cccc2ccccc12 | 29% | – | –
C[C@@H](NCc1cc2ccccc2[nH]1)c1cccc2ccccc12 | 95% | 41% | 94%
C[C@@H](N[C@@H]1CNS(=O)(=O)c2ccccc21)c1cccc2ccccc12 | 13% | – | –
C[C@@H](N[C@H]1CNS(=O)(=O)c2ccccc21)c1cccc2ccccc12 | 30% | – | –
C[C@@H](NC1CNS(=O)(=O)Oc2ccccc2C1)c1cccc2ccccc12 (single isomer, unassigned; diastereomer 1) | 67% | 1% | 67%
C[C@@H](NCC1Cc2ccccc2OS(=O)(=O)N1)c1cccc2ccccc12 (single isomer, unassigned; diastereomer 1) | 85% | 51% | 75%
C[C@@H](NC1CNS(=O)(=O)Oc2ccccc2C1)c1cccc2ccccc12 (single isomer, unassigned; diastereomer 2) | 17% | 1% | 2%
C[C@@H](NCC1Cc2ccccc2OS(=O)(=O)N1)c1cccc2ccccc12 (single isomer, unassigned; diastereomer 2) | 76% | 27% | 65%

More lines, now with the values ahead:

Activity [1] | Activity [2] | Activity [3] | SMILES
75% | 3% | 70% | C[C@@H](NCC1CCc2ccccc2S(=O)(=O)N1)c1cccc2ccccc12 (single isomer, unassigned; diastereomer 1)
71% | 22% | 73% | C[C@@H](NCC1Cc2ccccc2S(=O)(=O)N1)c1cccc2ccccc12 (single isomer, unassigned; diastereomer 1)
57% | 11% | 58% | C[C@@H](NCC1NS(=O)(=O)c2ccccc21)c1cccc2ccccc12 (single isomer, unassigned; diastereomer 1)
37% | 1% | 40% | C[C@@H](NCC1CCc2ccccc2S(=O)(=O)N1)c1cccc2ccccc12 (single isomer, unassigned; diastereomer 2)
69% | 10% | 64% | C[C@@H](NCC1Cc2ccccc2S(=O)(=O)N1)c1cccc2ccccc12 (single isomer, unassigned; diastereomer 2)
39% | 11% | 51% | C[C@@H](NCC1NS(=O)(=O)c2ccccc21)c1cccc2ccccc12 (single isomer, unassigned; diastereomer 2)
